Test results reported in ChEMBL document CHEMBL5550111, “Design, synthesis and biological evaluation of aryloxy thiophosphoramidate triesters of anticancer nucleoside analogues” (Bioorg Med Chem, 2024).

What was measured:
[1] = test system: HT-29; test: Cytotoxicity against human HT-29 cells assessed as maximum inhibition of cell viability upto 198 uM incubated for 72 hrs by MTS assay relative to control; assay type: functional; conditions: up to 198 µM
Outline: (§1)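 Cells seeded at 0.5 to 100 × 10^3 per well the day before drug addition, then exposed to compound for 72 h. MTS added afterwards, with a further 4 h at 37 °C, and absorbance read. Tested in duplicate at 9 serial 3.16-fold dilutions, top concentration 198 μM. MI% is the maximum inhibition of viability across the tested range.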

[2] = test system: COLO 205; test: Cytotoxicity against human COLO 205 cells assessed as inhibition of cell viability incubated for 72 hrs by MTS assay; assay type: functional, cell-based; conditions: COLO 205, 72 h
Outline: (§2)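 Cells seeded at 0.5 to 100 × 10^3 per well the day before treatment, then exposed for 72 h to 9 serial concentrations (3.16-fold dilutions, top 198 μM), in duplicate. MTS added for a final 4 h at 37 °C and absorbance read. IC50 is the concentration giving 50% loss of viability. MI% is the maximum inhibition over the tested range.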

[3] = test system: RT112/84; test: Cytotoxicity against human RT112/84 cells assessed as inhibition of cell viability incubated for 72 hrs by MTS assay; assay type: functional, cell-based; conditions: RT112/84, 72 h; outline: as §2
[4] = test system: MIA PaCa-2; test: Cytotoxicity against human MIA PaCa-2 cells assessed as inhibition of cell viability incubated for 72 hrs by MTS assay; assay type: functional, cell-based; conditions: MIA PaCa-2, 72 h; outline: as §2
[5] = test system: OVCAR-3; test: Cytotoxicity against human OVCAR-3 cells assessed as inhibition of cell viability incubated for 72 hrs by MTS assay; assay type: functional, cell-based; conditions: OVCAR-3, 72 h; outline: as §2
[6] = test system: COLO 205; test: Cytotoxicity against human COLO 205 cells assessed as maximum inhibition of cell viability upto 198 uM incubated for 72 hrs by MTS assay relative to control; assay type: functional; conditions: up to 198 µM; outline: as §1
[7] = test system: RPMI-8226; test: Cytotoxicity against human RPMI-8226 cells assessed as maximum inhibition of cell viability upto 198 uM incubated for 72 hrs by MTS assay relative to control; assay type: functional; conditions: up to 198 µM; outline: as §1
[8] = test system: OVCAR-3; test: Cytotoxicity against human OVCAR-3 cells assessed as maximum inhibition of cell viability upto 198 uM incubated for 72 hrs by MTS assay relative to control; assay type: functional; conditions: up to 198 µM; outline: as §1
[9] = test system: HT-29; test: Cytotoxicity against human HT-29 cells assessed as inhibition of cell viability incubated for 72 hrs by MTS assay; assay type: functional, cell-based; conditions: HT-29, 72 h; outline: as §2
[10] = test system: SK-MES-1; test: Cytotoxicity against human SK-MES-1 cells assessed as inhibition of cell viability incubated for 72 hrs by MTS assay; assay type: functional, cell-based; conditions: SK-MES-1, 72 h; outline: as §2
[11] = test system: RT112/84; test: Cytotoxicity against human RT112/84 cells assessed as maximum inhibition of cell viability upto 198 uM incubated for 72 hrs by MTS assay relative to control; assay type: functional; conditions: up to 198 µM; outline: as §1
[12] = test system: NCI-H1975; test: Cytotoxicity against human NCI-H1975 cells assessed as maximum inhibition of cell viability upto 198 uM incubated for 72 hrs by MTS assay relative to control; assay type: functional; conditions: up to 198 µM; outline: as §1
[13] = test system: RPMI-8226; test: Cytotoxicity against human RPMI-8226 cells assessed as inhibition of cell viability incubated for 72 hrs by MTS assay; assay type: functional, cell-based; conditions: RPMI-8226, 72 h; outline: as §2
[14] = test system: SK-MES-1; test: Cytotoxicity against human SK-MES-1 cells assessed as maximum inhibition of cell viability upto 198 uM incubated for 72 hrs by MTS assay relative to control; assay type: functional; conditions: up to 198 µM; outline: as §1
[15] = test system: HepG2; test: Cytotoxicity against human HepG2 cells assessed as inhibition of cell viability incubated for 72 hrs by MTS assay; assay type: functional, cell-based; conditions: HepG2, 72 h; outline: as §2
[16] = test system: MIA PaCa-2; test: Cytotoxicity against human MIA PaCa-2 cells assessed as maximum inhibition of cell viability upto 198 uM incubated for 72 hrs by MTS assay relative to control; assay type: functional; conditions: up to 198 µM; outline: as §1
[17] = test system: HepG2; test: Cytotoxicity against human HepG2 cells assessed as maximum inhibition of cell viability upto 198 uM incubated for 72 hrs by MTS assay relative to control; assay type: functional; conditions: up to 198 µM; outline: as §1

`Nc1nc(=O)n([C@H]2C[C@H](O)[C@@H](CO)O2)cc1F` gave an Imax [1] of 83%, an IC50 [2] of 0.02 µM and an IC50 [3] of 0.09 µM. It also gave an IC50 [4] of 0.3 µM, an IC50 [5] of 0.74 µM and an Imax [6] of 88%. It also gave an Imax [7] of 100%, an Imax [8] of 58% and an IC50 [9] of 0.13 µM. The IC50 [10] was 0.09 µM, the Imax [11] was 67% and the Imax [12] was 91%. It also gave an IC50 [13] of 11.8 µM, an Imax [14] of 67% and an IC50 [15] of 53.9 µM. It also gave an Imax [16] of 85% and an Imax [17] of 67%.
